≈ marks a conversion by molar mass, not a printed value. Calls of active or inactive are those of the source.
Assays:
Candida albicans [1] = experiment: Antifungal activity against Candida albicans AN 1699 by broth dilution method; assay type: functional
Summary of the method: (§1)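 MICs by broth microdilution following CLSI M27-A3 for yeasts, with fluconazole as the reference antifungal. Panel covered type strains and clinical isolates of Candida spp. (21 strains). Reference control strains: C. albicans DSMZ 11949, C. glabrata ATCC 90030, C. parapsilosis 22019 and 90018, Issatchenkia orientalis ATCC 6258. MIC in μg/mL; averages given as geometric means.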

Candida albicans [2] = experiment: Antifungal activity against Candida albicans Jg 32570 by broth dilution method; assay type: functional; summary of the method: as §1
Candida parapsilosis [3] = experiment: Antifungal activity against Candida parapsilosis 90018 by broth dilution method; assay type: functional; conditions: Lodderomyces parapsilosis; summary of the method: as §1
Candida albicans [4] = experiment: Antifungal activity against Candida albicans AN 562 by broth dilution method; assay type: functional; summary of the method: as §1
Candida albicans [5] = experiment: Antifungal activity against Candida albicans CA21 by broth dilution method; assay type: functional; summary of the method: as §1
Candida albicans [6] = experiment: Antifungal activity against Candida albicans CA20 by broth dilution method; assay type: functional; summary of the method: as §1
Candida parapsilosis [7] = experiment: Antifungal activity against Candida parapsilosis 22019 by broth dilution method; assay type: functional; conditions: Lodderomyces parapsilosis; summary of the method: as §1
Candida albicans [8] = experiment: Antifungal activity against Candida albicans SC5314 infected in HeLa cells at 20 uM after 5 days by fluorescein diacetate assay; assay type: functional, organism-based
Summary of the method: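 Primary HTS: HeLa cells co-incubated with C. albicans plus a single compound at ~20 μM for 5 days. Viability checked microscopically at 18 h and quantified at day 5 by fluorescein diacetate fluorescence. Wells also scanned visually for yeast growth. Hit criterion: >40% signal relative to the uninfected untreated HeLa (~100%) and infected untreated HeLa (~0%) controls.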

Candida albicans [9] = experiment: Antifungal activity against Candida albicans DSMZ 11949 by broth dilution method; assay type: functional; summary of the method: as §1
Nakaseomyces glabratus [10] = experiment: Antifungal activity against Candida glabrata CG 7 by broth dilution method; assay type: functional; summary of the method: as §1
Pichia kudriavzevii = experiment: Antifungal activity against Issatchenkia orientalis ATCC 6258 by broth dilution method; assay type: functional; summary of the method: as §1
Nakaseomyces glabratus [11] = experiment: Antifungal activity against Candida glabrata ATCC 90030 by broth dilution method; assay type: functional; summary of the method: as §1
Candida albicans [12] = experiment: Antifungal activity against Candida albicans SC5314 infected in HeLa cells after 5 days by fluorescein diacetate assay; assay type: functional, organism-based
Summary of the method: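 HeLa cells co-incubated with C. albicans and compound for 5 days. Dose–response from resynthesized compounds. Host-cell viability checked microscopically at 18 h, then quantified at day 5 by fluorescein diacetate conversion to a fluorophore by live cells. Wells also inspected visually for yeast growth. Controls: untreated uninfected HeLa (~100%) and untreated infected HeLa (~0%). IC50 derived from infected cells; CC50 as half-maximal cytotoxic concentration.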

Nakaseomyces glabratus [13] = experiment: Antifungal activity against Candida glabrata AN 8626 by broth dilution method; assay type: functional; summary of the method: as §1
Candida albicans [14] = experiment: Antifungal activity against Candida albicans VB 1723 by broth dilution method; assay type: functional; summary of the method: as §1
Candida tropicalis = experiment: Antifungal activity against Candida tropicalis AN 1946 by broth dilution method; assay type: functional; summary of the method: as §1
Candida albicans [15] = experiment: Antifungal activity against Candida albicans AM2001/2007 by broth dilution method; assay type: functional; summary of the method: as §1
Candida albicans [16] = experiment: Antifungal activity against Candida albicans MY 2902/2008 by broth dilution method; assay type: functional; summary of the method: as §1
Candida parapsilosis [17] = experiment: Antifungal activity against Candida parapsilosis AN 5485 by broth dilution method; assay type: functional; conditions: Lodderomyces parapsilosis; summary of the method: as §1
[18] = Cytotoxicity against human HeLa cells assessed as cell viability after 5 days by fluorescein diacetate assay; assay type: cell-based
Candida parapsilosis [19] = experiment: Antifungal activity against Candida parapsilosis AV 7675 by broth dilution method; assay type: functional; conditions: Lodderomyces parapsilosis; summary of the method: as §1
[20] = Selectivity index of CC50 for human HeLa cells to IC50 for Candida albicans SC5314 infected in HeLa cells
Summary of the method: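 Selectivity index calculated as CC50/IC50. CC50 is the half-maximal cytotoxic concentration in HeLa cells; IC50 is the half-maximal antimycotic concentration in the C. albicans–infected HeLa assay. Both come from 5-day fluorescein diacetate viability readouts.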

Candida albicans [21] = experiment: Antifungal activity against Candida albicans AN 3156 by broth dilution method; assay type: functional; summary of the method: as §1
Candida albicans [22] = experiment: Antifungal activity against Candida albicans AN 1994 by broth dilution method; assay type: functional; summary of the method: as §1
Candida albicans [23] = experiment: Antifungal activity against Candida albicans SCS 71865 L by broth dilution method; assay type: functional; summary of the method: as §1
[24] = Candida albicans, SC5314, HeLa, 120 h, read-out: IC50

Row | SMILES | MIC (Candida albicans [1]) [µg/mL] | MIC (Candida albicans [2]) [µg/mL] | MIC (Candida parapsilosis [3]) [µg/mL] | MIC (Candida albicans [4]) [µg/mL] | MIC (Candida albicans [5]) [µg/mL] | MIC (Candida albicans [6]) [µg/mL] | MIC (Candida parapsilosis [7]) [µg/mL] | MIC (Candida albicans [9]) [µg/mL] | MIC (Nakaseomyces glabratus [10]) [µg/mL] | MIC (Pichia kudriavzevii) [µg/mL] | MIC (Nakaseomyces glabratus [11]) [µg/mL] | IC50 (Candida albicans [12]; [24]) [µM] | MIC (Nakaseomyces glabratus [13]) [µg/mL] | MIC (Candida albicans [14]) [µg/mL] | MIC (Candida tropicalis) [µg/mL] | MIC (Candida albicans [15]) [µg/mL] | MIC (Candida albicans [16]) [µg/mL] | inhibition (Candida albicans [8]) | CC50 at 120 h [18] [µM] | Ratio CC50/IC50 [20] | other results
1 | CC(=O)N[C@H](c1nc2ccccc2n1Cc1cccc(Cl)c1)C(C)C | – | – | – | – | – | – | – | – | – | – | – | – | – | – | – | – | – | – | – | – | IC50 (Candida albicans [12]; hela): Not Active
2 | CCC[C@H](N)c1nc2ccccc2n1Cc1cccc(C)c1 | – | – | – | – | – | – | – | – | – | – | – | 2 | – | – | – | – | – | inactive | 30 | 15 | –
3 | Cc1cccc(Cn2c([C@H](C)N)nc3ccccc32)c1 | 128 (≈ 482 µM) | 128 (≈ 482 µM) | 128 (≈ 482 µM) | 128 (≈ 482 µM) | 64 (≈ 241 µM) | 1 (≈ 3.77 µM) | 128 (≈ 482 µM) | 8 (≈ 30.1 µM) | 64 (≈ 241 µM) | 128 (≈ 482 µM) | 64 (≈ 241 µM) | – | 64 (≈ 241 µM) | 128 (≈ 482 µM) | 128 (≈ 482 µM) | 64 (≈ 241 µM) | 32 (≈ 121 µM) | inactive | – | – | MIC (Candida parapsilosis [17]): 128 µg/mL (≈ 482 µM); MIC (Candida parapsilosis [19]): 128 µg/mL (≈ 482 µM); MIC (Candida albicans [21]): 128 µg/mL (≈ 482 µM); MIC (Candida albicans [22]): 128 µg/mL (≈ 482 µM); MIC (Candida albicans [23]): 128 µg/mL (≈ 482 µM)
4 | CC(C)C[C@H](N)c1nc2ccccc2n1Cc1ccc(Cl)cc1 | – | – | – | – | – | – | – | – | – | – | – | 4 | – | – | – | – | – | inactive | 36 | 9 | –
5 | C[C@@H]1[C@H](O)[C@@H](C)/C=C/C=C/C=C/C=C/C=C/C=C/C=C/[C@H](O[C@@H]2O[C@H](C)[C@@H](O)[C@H](N)[C@@H]2O)C[C@@H]2O[C@](O)(C[C@@H](O)C[C@@H](O)[C@H](O)CC[C@@H](O)C[C@@H](O)CC(=O)O[C@H]1C)C[C@H](O)[C@H]2C(=O)O [AMPHOTERICIN B] | – | – | – | – | – | – | – | – | – | – | – | 0.5 | – | – | – | – | – | – | – | – | –
6 | CC(C)[C@@H](N)c1nc2ccccc2n1Cc1cccc(Cl)c1 | – | – | – | – | – | – | – | – | – | – | – | – | – | – | – | – | – | – | – | – | IC50 (Candida albicans [12]; hela): Not Active
7 | CC(C)(N)c1nc2ccccc2n1Cc1ccc(Cl)cc1 | – | – | – | – | – | – | – | – | – | – | – | 5 | – | – | – | – | – | inactive | 50 | 10 | –

The next lines start with results.

Row | MIC (Candida albicans [1]) [µg/mL] | MIC (Candida albicans [2]) [µg/mL] | MIC (Candida parapsilosis [3]) [µg/mL] | MIC (Candida albicans [4]) [µg/mL] | MIC (Candida albicans [5]) [µg/mL] | MIC (Candida albicans [6]) [µg/mL] | MIC (Candida parapsilosis [7]) [µg/mL] | MIC (Candida albicans [9]) [µg/mL] | MIC (Nakaseomyces glabratus [10]) [µg/mL] | MIC (Pichia kudriavzevii) [µg/mL] | MIC (Nakaseomyces glabratus [11]) [µg/mL] | IC50 (Candida albicans [12]; [24]) [µM] | MIC (Nakaseomyces glabratus [13]) [µg/mL] | MIC (Candida albicans [14]) [µg/mL] | MIC (Candida tropicalis) [µg/mL] | MIC (Candida albicans [15]) [µg/mL] | MIC (Candida albicans [16]) [µg/mL] | SMILES | inhibition (Candida albicans [8]) | CC50 at 120 h [18] [µM] | Ratio CC50/IC50 [20] | other results
8 | 16 (≈ 56 µM) | 128 (≈ 448 µM) | 4 (≈ 14 µM) | 16 (≈ 56 µM) | 0.125 (≈ 0.437 µM) | 0.125 (≈ 0.437 µM) | 4 (≈ 14 µM) | 4 (≈ 14 µM) | 8 (≈ 28 µM) | 4 (≈ 14 µM) | 8 (≈ 28 µM) | 7.8 | 4 (≈ 14 µM) | 1 (≈ 3.5 µM) | 8 (≈ 28 µM) | 8 (≈ 28 µM) | 0.5 (≈ 1.75 µM) | C[C@H](N)c1nc2ccccc2n1Cc1cccc(Cl)c1 | inactive | 19.3 | 2.5 | MIC (Candida parapsilosis [17]): 8 µg/mL (≈ 28 µM); MIC (Candida parapsilosis [19]): 128 µg/mL (≈ 448 µM); MIC (Candida albicans [21]): 16 µg/mL (≈ 56 µM); MIC (Candida albicans [22]): 16 µg/mL (≈ 56 µM); MIC (Candida albicans [23]): 8 µg/mL (≈ 28 µM)
9 | 64 (≈ 218 µM) | 128 (≈ 436 µM) | 1 (≈ 3.41 µM) | 32 (≈ 109 µM) | 0.5 (≈ 1.7 µM) | 0.125 (≈ 0.426 µM) | 1 (≈ 3.41 µM) | 16 (≈ 54.5 µM) | 32 (≈ 109 µM) | 1 (≈ 3.41 µM) | 0.25 (≈ 0.852 µM) | 3.3 | 0.125 (≈ 0.426 µM) | 32 (≈ 109 µM) | 8 (≈ 27.3 µM) | 16 (≈ 54.5 µM) | 32 (≈ 109 µM) | Cc1cccc(Cn2c([C@@H](N)C(C)C)nc3ccccc32)c1 | inactive | 10.6 | 3.2 | MIC (Candida parapsilosis [17]): 2 µg/mL (≈ 6.82 µM); MIC (Candida parapsilosis [19]): 128 µg/mL (≈ 436 µM); MIC (Candida albicans [21]): 32 µg/mL (≈ 109 µM); MIC (Candida albicans [22]): 32 µg/mL (≈ 109 µM); MIC (Candida albicans [23]): 32 µg/mL (≈ 109 µM)
10 | 32 (≈ 102 µM) | 16 (≈ 51 µM) | 0.5 (≈ 1.59 µM) | 16 (≈ 51 µM) | 0.125 (≈ 0.398 µM) | 0.125 (≈ 0.398 µM) | 2 (≈ 6.37 µM) | 2 (≈ 6.37 µM) | 2 (≈ 6.37 µM) | 0.5 (≈ 1.59 µM) | 0.125 (≈ 0.398 µM) | 0.75 | 0.125 (≈ 0.398 µM) | 0.25 (≈ 0.797 µM) | 4 (≈ 12.7 µM) | 0.25 (≈ 0.797 µM) | 16 (≈ 51 µM) | CC(C)[C@H](N)c1nc2ccccc2n1Cc1cccc(Cl)c1 | – | 97.5 | 130 | MIC (Candida parapsilosis [17]): 1 µg/mL (≈ 3.19 µM); MIC (Candida parapsilosis [19]): 8 µg/mL (≈ 25.5 µM); MIC (Candida albicans [21]): 16 µg/mL (≈ 51 µM); MIC (Candida albicans [22]): 16 µg/mL (≈ 51 µM); MIC (Candida albicans [23]): 64 µg/mL (≈ 204 µM)

— ChEMBL document CHEMBL1828627, “High-throughput-screening-based identification and structure-activity relationship characterization defined (S)-2-(1-aminoisobutyl)-1-(3-chlorobenzyl)benzimidazole as a highly antimycotic agent nontoxic to cell lines” (J Med Chem, 2011)
